Measured values from paper PMC10052233 (JACS Au, 2023).

What was measured:
apo-NDM-1 [1] = molecular target: T1, apo-NDM-1 (Klebsiella pneumoniae, UniProt C7C422); test: 1H-15N TROSY-HSQC and 19F NMR titration of apo-NDM-1 with inhibitors; format: binding; details: apo-NDM-1, 298 K
di-Zn-NDM-1 [2] = molecular target: T2, di-Zn-NDM-1 (Klebsiella pneumoniae, UniProt C7C422); test: 1H-15N TROSY-HSQC and 19F NMR titration of di-Zn-NDM-1 with inhibitors; format: binding; details: di-Zn-NDM-1, 298 K
di-Zn-NDM-1 [3] = molecular target: T2, di-Zn-NDM-1; test: Thermal stability by circular dichroism, di-Zn-NDM-1
apo-NDM-1 [4] = molecular target: T1, apo-NDM-1; test: Thermal stability by circular dichroism, apo-NDM-1; details: CD, ellipticity at 208 nm; apo-NDM-1 alone 46.1 °C
di-Zn-NDM-1 [5] = molecular target: T2, di-Zn-NDM-1; test: 19F NMR titration, dissociation constant with di-Zn-NDM-1; format: binding
In short: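 NDM-1 (residues 36−270) carrying a C-terminal His6 tag, expressed in E. coli BL21 (DE3) and purified by Ni2+-affinity and size-exclusion chromatography. di-Zn protein, 0.1−0.3 mM, titrated with test compound at ratios chosen so the protein was mostly bound. 19F spectra recorded at each ratio. Kd derived from titration of the residue Y229 signal.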

T1 sequence (C7C422 36-270): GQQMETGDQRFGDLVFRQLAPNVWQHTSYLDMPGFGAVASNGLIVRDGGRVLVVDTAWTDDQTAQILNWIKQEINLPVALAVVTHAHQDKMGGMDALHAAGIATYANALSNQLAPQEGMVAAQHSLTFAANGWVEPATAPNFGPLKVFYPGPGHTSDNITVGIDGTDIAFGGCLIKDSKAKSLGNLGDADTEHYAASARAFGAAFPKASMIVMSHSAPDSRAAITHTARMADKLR
T2 sequence (C7C422 36-270): as above

Compound	changes of 1H-15N TROSY-HSQC / 19F spectra upon titration (apo-NDM-1 [1])	changes of 1H-15N TROSY-HSQC / 19F spectra upon titration (di-Zn-NDM-1 [2])	Tm of ebselen-bound di-Zn-NDM-1 (di-Zn-NDM-1 [3]; CD, ellipticity at 208 nm, di-Zn-NDM-1 alone 53.9 °C) [°C]	Tm lower than that of di-Zn-NDM-1 (di-Zn-NDM-1 [3]; ebselen-bound di-Zn-NDM-1 vs di-Zn-NDM-1)	Tm of ebselen-bound apo-NDM-1 (apo-NDM-1 [4]) [°C]	Kd (di-Zn-NDM-1 [5]) [µM]
CC(CS)C(=O)O (stereo not drawn) [3-mercaptoisobutyric acid]	No changes	large chemical shift changes	–	–	–	–
O=c1c2ccccc2[se]n1-c1ccccc1 [ebselen]	almost all of the cross-peaks in the 2D TROSY-HSQC spectra disappear	almost all of the cross-peaks in the 2D TROSY-HSQC spectra disappear	48.4	about 5.5 °C	46.1	–
O=C(O)CNC(=O)C(CS)Cc1ccccc1 (stereo not drawn) [thiorphan]	No changes	large chemical shift changes	–	–	–	–
O=C(O)c1cccc(C(=O)O)n1 [dipicolinic acid]	only minute chemical shift changes	significant changes	–	–	–	–
O=C(O)c1cc[c]([Hg][Cl])cc1 [chloromercuribenzoic acid, 4-chloromercuribenzoic acid]	almost all of the cross-peaks in the 2D TROSY-HSQC spectra disappear	almost all of the cross-peaks in the 2D TROSY-HSQC spectra disappear	–	–	–	–
OCC(S)CS (stereo not drawn) [2,3-dimercapto-1-propanol]	No changes	large chemical shift changes	–	–	–	712
c1cnc2c(c1)ccc1cccnc12 [phenanthroline]	only minute chemical shift changes	significant changes	–	–	–	–
colloidal bismuth subcitrate [CBS]	shifted significantly	no changes	–	–	–	–
O[C@@H](CS)[C@@H](O)CS (racemic) [DTT, dithiothreitol]	No changes	large chemical shift changes	–	–	–	30
c1ccc(CN(Cc2ccccn2)Cc2ccccn2)nc1 [TPA, tris-picolylamine]	only minute chemical shift changes	significant changes	–	–	–	–
CC(S)C(=O)NCC(=O)O (stereo not drawn) [tiopronin]	No changes	large chemical shift changes	–	–	–	121
N[C@@H](C(=O)N[C@@H]1C(=O)N2C(C(=O)O)=C(Cl)CS[C@H]12)c1ccccc1 [cefaclor]	almost all of the cross-peaks in the 2D TROSY-HSQC spectra disappear	almost all of the cross-peaks in the 2D TROSY-HSQC spectra disappear	–	–	–	–
